According to the EternaBench riboswitch data:

System: MS2 coat protein
Test: apparent Kd, MS2 coat protein; higher = weaker binding; RNA-MaP array; tryptophan 2.4 mM where present
Outline: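 Designs on Illumina sequencing-chip clusters, transcribed by stalled E. coli RNA polymerase, were exposed to SNAP-549-labelled MS2 coat protein in doubling steps from 0.7 or 1.5 nM up to 3 µM, without and then with constant ligand. The buffer held 100 mM Tris-HCl pH 7.5, 80 mM KCl, 4 mM MgCl2, BSA, DTT, yeast tRNA and Tween-20. Apparent Kd values are medians of filtered per-cluster binding-curve fits to green signal normalised to red-channel RNA signal and control-cluster median Fmax.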

[1] = designed as: ON switch for tryptophan, no ligand
[2] = ligand present: tryptophan, designed as: ON switch for tryptophan
[3] = designed as: OFF switch for tryptophan, no ligand
[4] = ligand present: tryptophan, designed as: OFF switch for tryptophan

ACAUUAGCCACGGCCGCCACUGCCUUAUGAUUAUAAGGAUUAAUGAACAUGAGGAUCACCCAUGUCAGGACCGGGUGCCUACCAU
apparent Kd [1]: 22 nM | apparent Kd [2]: 20.7 nM

AAUAAUAAGGCGGCCGCCACUACACAUGAGGAUCACCCAUGUCUCGCGGGCUUGCGUUGGGAAUGUAGGACCGGGCCAAUAAUAA
apparent Kd [3]: 24.3 nM | apparent Kd [4]: 18.3 nM

UCGUUUUAGUCGGCCGCCACUGUAUGCAUGUUUAACAUGAGGAUCACCCAUGUCCCGUUCUAUUUCAGGACCGGGACGUAAUCGA
apparent Kd [1]: 525 nM | apparent Kd [2]: 344 nM

GAGCUCGUGGACUGGCGUGCUCCGCUCCGUCGAGGACCGGUACGGCCGCCACUCGACAUGAGGAUCACCCAUGUGUGAGCUCGCG
apparent Kd [3]: 62.5 nM | apparent Kd [4]: 30.6 nM

UUAUAAGUACCGGUCCUCAGAUCCUCAUGACGAGGACCGGUACGGCCGCCACUCGAAACAUGAGGAUCACCCAUGUAAUAAUAUU
apparent Kd [3]: 22.1 nM | apparent Kd [4]: 20 nM

UUCGUAUUGUCGGCCGCCACUGCAACAUGAGGAUCACCCAUGUAAGAAUGGUUGUAAAUAUAUUACAGGACCGGGACAAUAGUAA
apparent Kd [3]: 17.6 nM | apparent Kd [4]: 51.6 nM

ACGUUGAAGUCGGCCGCCACUGAUUUCAUGUUCAACAUGAGGAUCACCCAUGUACCUUAUGUUAACAGGACCGGGACGUAUACGA
apparent Kd [1]: 479 nM | apparent Kd [2]: 117 nM

AUUGUCGUGUCGGCCGCCACUGUCAUGGUUUUCGUGGAAAACAUGAGGAUCACCCAUGUAAUUGACAGGACCGGGACAUGGCGGC
apparent Kd [3]: 9.29 nM | apparent Kd [4]: 10.4 nM

AGCGUGCAUAGGAAAACUAUGUACGCAAAUCGAGGACCGGUACGGCCGCCACUCGUCCUCAACAUGAGGAUCACCCAUGUAAUAA
apparent Kd [3]: 19.9 nM | apparent Kd [4]: 34.7 nM

CCUCAAUAGACGGCCGCCACUGAGACAUGAGGAUACAUGAGGAUCACCCAUGUGGGUGUGUCACGCAGGACCGGGUCAAGACCCG
apparent Kd [1]: 523 nM | apparent Kd [2]: 514 nM

UAUCGUCAGACGGCCGCCACUAGAACAUGAGGAUCACCCAUGUAAGUGGCCGGUCUCCUCAUGACUAGGACCGGGUCUGACGAAU
apparent Kd [3]: 8.69 nM | apparent Kd [4]: 9.94 nM

CUAUAUAUAUCGGCCGCCACUUACUCAUGAGGUAACAACAUGAGGAUCACCCAUGUUUGAGGAUCAAGGACCGGGAUAUAUAUAG
apparent Kd [1]: 27.4 nM | apparent Kd [2]: 16.6 nM

UAUUAUCAGUCGGCCGCCACUGACACAUGAGGAUCACCCAUGUAAUUUGGGUUAUAUAGAAAAUACAGGACCGGGACUAAGGCUA
apparent Kd [3]: 260 nM | apparent Kd [4]: 276 nM

GGAGUAGAUGCGGCCGCCACUUUCUCAAGACACUACAUGAGGAUCACCCAUGUCCAUUCUACACUAAGGACCGGGCAUCCCAUGG
apparent Kd [1]: 54.3 nM | apparent Kd [2]: 39.5 nM

AACAUGAGGAUCACCCAUGUCCCAUGUGAACGAGGACCGGUACGGCCGCCACUCGACUGAGGCGGCACAUGAGGAUCACCCACAU
apparent Kd [1]: 170 nM | apparent Kd [2]: 314 nM

AUAACCCUUGACUAAAACACUAAAUCAGUUCGAGGACCGGUACGGCCGCCACUCGUGUCAAGACAUGAGGAUCACCCAUGUACCU
apparent Kd [1]: 35.8 nM | apparent Kd [2]: 23.3 nM

UAAUCAGUGCCGGUUCUCGGAUCCUCAUGUCGAGGACCGGUACGGCCGCCACUCGGAACAUGAGGAUCACCCAUGUAAUAAUAAU
apparent Kd [3]: 97.3 nM | apparent Kd [4]: 92.7 nM

AACAUGAGGAUCACCCAUGUGUCCUCGAAACGAGGACCGGUACGGCCGCCACUCGAAGCAUGUUGACGAAAAGUCAGCAUGCAAA
apparent Kd [3]: 318 nM | apparent Kd [4]: 1060 nM

AAUAUAUAGACGGCCGCCACUGGAACCAAUACAUGAGGAUCACCCAUGUGAAAAGGAUAGGUUCACAGGACCGGGUCUUCAUGUA
apparent Kd [1]: 25.7 nM | apparent Kd [2]: 9.99 nM

AGUUAUUCGAACAUGGUUGACGAGUGGCAACGAGGACCGGUACGGCCGCCACUCGAAUAAACAUGAGGAUCACCCAUGUACAAAU
apparent Kd [1]: 342 nM | apparent Kd [2]: 287 nM

AGUUUGGACUCGGCCGCCACUCGUGAUGCUUUGGCACAUGAGGAUCACCCAUGUGGUCGGCCUUAGAGGACCGGGAGUACCAGCC
apparent Kd [1]: 405 nM | apparent Kd [2]: 43 nM

AUUCAUGGAAACAUGACAUACAUAACCGGUCGAGGACCGGUACGGCCGCCACUCGGUUGGUGGCACAUGAGGAUCACCCAUGUUA
apparent Kd [1]: 23.9 nM | apparent Kd [2]: 26.4 nM
